Cl transport mod – KCC2 cotransporter modulators, thallium flux, primary screen, cell-based, HEK293 KCC2, FluoZin-2 fluorescence, MLSMR | Solute carrier family 12 member 5 (Homo sapiens), Q9H2X9 | B-score of Tl+ flux slope (higher = more flux/activation; lower = inhibition) at 10 µM | hit rate 2.2% among 190,000 | KCC2 cells, thallium flux FluoZin-2 fluorescence;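 active = thallium flux slope and its plate-corrected score both differing from the plate sample mean at a set confidence after two filtering rounds, in either direction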;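 also: slope of fluorescence scaled to starting intensity during 10 to 20 s after thallium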
Target sequence (Q9H2X9 whole entry, looked up): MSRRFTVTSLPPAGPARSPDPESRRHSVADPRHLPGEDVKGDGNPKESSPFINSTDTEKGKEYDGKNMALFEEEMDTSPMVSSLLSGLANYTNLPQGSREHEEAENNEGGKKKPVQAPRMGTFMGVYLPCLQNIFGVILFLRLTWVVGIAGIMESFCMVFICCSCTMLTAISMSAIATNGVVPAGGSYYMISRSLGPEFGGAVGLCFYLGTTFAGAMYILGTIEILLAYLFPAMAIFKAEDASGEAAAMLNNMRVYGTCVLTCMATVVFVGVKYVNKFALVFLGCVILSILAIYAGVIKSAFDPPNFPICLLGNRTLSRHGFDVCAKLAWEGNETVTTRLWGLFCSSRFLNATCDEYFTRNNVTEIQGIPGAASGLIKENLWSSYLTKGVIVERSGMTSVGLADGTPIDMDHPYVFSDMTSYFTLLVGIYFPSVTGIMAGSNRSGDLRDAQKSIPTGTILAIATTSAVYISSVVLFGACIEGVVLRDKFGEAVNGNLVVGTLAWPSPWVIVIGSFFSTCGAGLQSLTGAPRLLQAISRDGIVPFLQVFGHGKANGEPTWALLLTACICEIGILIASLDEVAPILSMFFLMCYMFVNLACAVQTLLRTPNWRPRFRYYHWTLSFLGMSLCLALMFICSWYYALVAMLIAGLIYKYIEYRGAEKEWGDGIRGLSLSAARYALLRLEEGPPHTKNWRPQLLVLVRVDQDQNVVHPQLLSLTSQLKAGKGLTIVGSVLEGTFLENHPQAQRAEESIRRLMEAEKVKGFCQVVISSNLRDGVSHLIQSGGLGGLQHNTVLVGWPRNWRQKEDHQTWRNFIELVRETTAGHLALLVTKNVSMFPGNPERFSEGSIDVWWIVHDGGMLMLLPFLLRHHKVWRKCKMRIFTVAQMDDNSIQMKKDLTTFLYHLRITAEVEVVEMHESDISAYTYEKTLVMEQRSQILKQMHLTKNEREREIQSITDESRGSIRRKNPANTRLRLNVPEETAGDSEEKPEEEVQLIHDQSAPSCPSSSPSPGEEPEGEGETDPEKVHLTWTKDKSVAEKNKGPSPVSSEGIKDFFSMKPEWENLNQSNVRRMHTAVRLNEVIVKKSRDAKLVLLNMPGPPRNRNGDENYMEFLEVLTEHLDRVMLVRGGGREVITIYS
RGS4 inh – RGS4 inhibitors, primary screen, cell-based, HEK293 M3R inducible RGS4, calcium flux. B-score at 10 µM. Regulator of G-protein signaling 4 (Homo sapiens), P49798. hit rate 0.45% among 310,000. Fluo-4 calcium flux; active compounds read high; triggered by carbachol at its EC20;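 active = B-score, a plate-corrected calcium signal, over three deviations above library mean, with baseline fluorescence within five deviations of library mean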;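 also: RGS4 expression induced by doxycycline in cells with stable M3 receptor; B-score is computed from the integrated fluorescence ratio over baseline after carbachol; higher B-score means a larger calcium signal and so more RGS4 inhibition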
MrgX1 agonist – agonists of human MrgX1 receptor, primary screen, HEK293 cells, Fluo-4 calcium flux. Mas-related G-protein coupled receptor member X1 (Homo sapiens), Q96LB2. Fluo-4 calcium fluorescence, agonist mode; active compounds read high. B-score at 10 µM. hit rate 0.44% among 310,000. AID 588627, 2011;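 active = calcium response B-score plate-corrected fluorescence ratio at least 3 library SD, with starting fluorescence B-score inside 5 SD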
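Test system: Stable human MrgX1 HEK293 cell line | Schedule: Overnight plating before 1 h dye loading | Read-out basis: Baseline-normalised fluorescence change ratio, B-scored | Detection: Kinetic calcium dye fluorescence, Fluo-4 NW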
MrgX1 allo act – positive allosteric modulators of MrgX1, primary screen, HEK293 cells, Fluo-4 calcium flux | Mas-related G-protein coupled receptor member X1 (Homo sapiens), Q96LB2 | FDSS; active compounds read high | B-score at 10 µM | hit rate 0.63% among 310,000;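 active = plate-corrected calcium response at least 3 library SD above typical, normal starting fluorescence, not activating the receptor alone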;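 also: compound read alongside a low EC10 to EC30 dose of BAM8-22 agonist; peak minus trough fluorescence over baseline measured at the second addition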
MrgX1 antag – antagonists of human MrgX1 receptor, primary screen, HEK293 cells, Fluo-4 calcium flux. BAM8-22 antagonism; active compounds read low. B-score at 10 µM. Mas-related G-protein coupled receptor member X1 (Homo sapiens), Q96LB2. hit rate 1.3% among 310,000. AID 588676, 2011;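 active = calcium-response B-score plate-corrected more than 3 library SD below zero, starting fluorescence within 5 deviations, no agonist response on first addition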;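 also: peak minus trough fluorescence over baseline after final BAM8-22 challenge near maximal dose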
RGS4 act – RGS4 potentiators or activators, primary screen, cell-based, HEK293 M3R inducible RGS4, calcium flux. hit rate 0.92% among 310,000. B-score at 10 µM. carbachol calcium flux Fluo4; active compounds read low;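 active = B-score of the integrated calcium signal more than 4 SD below the library mean, with starting fluorescence not abnormally high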;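 also: negative B-score means reduced calcium response which marks RGS4 activation or potentiation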
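test system = M3R-expressing HEK293 line, RGS4 induced by doxycycline | probe or stimulus = carbachol at ECmax as muscarinic agonist stimulus | timing = dye loading 30 min 37 °C, buffer rest 30 min RT | signal = calcium dye Fluo4 fluorescence | evaluation = B score from integrated fluorescence ratio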
Active calls of the source: *; i = inactive; . = not tested or not shown. Hits are enriched below; roughly 4.7% of the tested compounds scored in any of these assays.

SMILES | Cl transport mod | RGS4 inh | MrgX1 agonist | MrgX1 allo act | MrgX1 antag | RGS4 act
O=C(Cn1cnc2c(nnn2Cc2ccc(Cl)cc2)c1=O)N1CCN(c2ccccc2)CC1 | -3.9* | . | i | i | i | .
CN1CCN(Cc2ccc(Sc3ccc(Cl)cc3)c([N+](=O)[O-])c2)CC1 | 1.3 | i | i | i | i | -8.3*
CCOc1ccc(-c2cc(C(=O)Nc3ccc4c(c3)OCCO4)c3ccccc3n2)cc1 | -0.027 | i | i | i | i | -7.6*
COc1cc(C(=O)OCC(=O)Nc2cc(S(=O)(=O)N3CCOCC3)ccc2C)ccc1OCC(C)C | . | i | i | i | i | i
COc1ccc(-c2nn(-c3ccccc3)cc2C(=O)NC(=S)NNC(=O)c2ccncc2)cc1 | 2.8 | i | i | i | -4.6* | i
O=C(NCCCn1ccnc1)c1ccc(OCC(F)(F)F)cc1 | . | i | i | i | i | i
Cn1c(=O)c(C(=S)NC(=O)C2CC2)c(N)n(Cc2ccccc2)c1=O | 10* | i | i | i | i | i
CC1CCN(Cc2ccc(NC(=O)C3CCN(c4nnc(-n5cccc5)s4)CC3)cc2)CC1 | -0.56 | i | i | i | i | -8.2*
CCOc1ccccc1Nc1nnc(SCc2nnc(-c3cc(OC)c(OC)c(OC)c3)o2)s1 | -0.36 | i | i | i | -6.2* | i
O=C(Nc1nc(-c2ccccc2)cs1)c1ccco1 | -2.2 | i | i | i | i | i
CC(C)Oc1ccc(S(=O)(=O)N2CCOCC2)cc1NC(=O)Cc1cccs1 | . | i | i | i | i | i
Cc1nc(C(=O)N2CCc3c([nH]c4ccccc34)C2c2cc(F)ccc2F)cs1 (centres undefined) | -0.92 | i | i | i | i | i
CC(OC(=O)c1ccc(=O)n(Cc2ccccc2)n1)C(=O)Nc1cccc(Cl)c1 (centres undefined) | . | i | i | i | -5.3* | i
O=C(CC(Sc1ccc(Br)cc1)C(=O)O)c1ccc(F)cc1 (centres undefined) | . | 6.3* | i | i | i | i
COc1ccc2[nH]c(=O)c(CN(Cc3ccccc3)Cc3nnnn3CC3CCCO3)cc2c1 (centres undefined) | 0.92 | i | i | i | i | i
NC(=S)NN=C1c2cc(OCCN3CCOCC3)ccc2-c2ccc(OCCN3CCOCC3)cc21 | . | i | i | i | i | -7.4*
Clc1ccc(-n2nnnc2-c2cnc(-c3ccncc3)nc2-c2cccs2)cc1 | 1.3 | i | i | i | i | i
S=c1[nH]c(-c2ccccc2)cs1 | 50* | i | i | i | i | i
CC(C)C(OC(=O)Cn1nnc2ccccc21)C(=O)NC1CCCC1 (centres undefined) | . | i | i | i | i | i
CC(=O)Nc1sc(C)c(C)c1C(=O)OCC(=O)N(CC(C)C)c1c(N)n(Cc2ccccc2)c(=O)[nH]c1=O | . | i | i | i | i | -7.8*
CCOc1cc(/C=C2/SC(=S)N(Cc3ccccc3)C2=O)ccc1O | . | i | i | i | i | i
O=C(NC(Cc1ccccc1)C(=O)Oc1ccc2c(C(F)(F)F)cc(=O)oc2c1)OCc1ccccc1 (centres undefined) | -0.49 | i | i | 8.4* | i | i
CCN(CC)CC(=O)c1c(N)n(Cc2ccccc2)c(=O)n(C)c1=O | 0.41 | i | i | i | i | i
O=C(COc1c(Br)cc(Br)cc1Br)N/N=C/c1ccco1 | . | i | i | i | i | i
CCCCn1c(NS(=O)(=O)c2ccccc2)c(S(=O)(=O)c2ccc(C)cc2)c2nc3ccccc3nc21 | -7.1* | i | i | i | i | i
SMILES | Cl transport mod | RGS4 inh | MrgX1 agonist | MrgX1 allo act | MrgX1 antag | RGS4 act
COC(=O)c1ccc(OC)c(CSc2nnc(COc3ccccc3)o2)c1 | -1.4 | i | i | i | i | i
CCCC(=O)Nc1ccc(S(=O)(=O)Nc2cc(OC)ncn2)cc1 | . | i | . | . | . | i
CC(=O)Nc1cccc(NC(=O)Cc2ccc3ccccc3c2)c1 | . | i | i | i | i | i
Cc1cccc(-n2nnc(C(=O)N3CCc4ccccc4C3)c2N)c1 | -1.9 | i | i | i | i | i
CSc1nc(NNC=O)cc(Oc2ccc(NC(C)=O)cc2)n1 | . | i | i | i | i | i
Cc1ccc(C)c(NC(=O)CCc2nnc3ccc(NCc4ccco4)nn23)c1 | . | i | i | i | i | i
CCN(/N=C/C=C/c1ccccc1)c1cc(=O)n(C)c(=O)[nH]1 | -0.083 | i | i | i | -5.6* | i
O=C(NCCCN1CCN(Cc2ccccc2)CC1)c1nnc(Cc2c(F)cccc2Cl)o1 | -2.8 | i | i | i | -4.7* | i
CC(C)CC(c1nnnn1CC1CCCO1)N1CCN(c2nc3ccccc3s2)CC1 (centres undefined) | -1.6 | i | . | . | . | i
CN1CCN(C2=Cc3ccccc3Sc3cc(F)c(Cl)cc32)CC1 | -0.42 | i | i | i | i | -10*
CCN(CC)C(=O)c1sc2nc(-c3cccs3)cc(-c3cccs3)c2c1N | -2.5 | i | i | i | -7.2* | i
O=C(COc1ccc2ccccc2c1CN1CCOCC1)N1CCc2ccccc21 | -7.9* | i | i | i | i | i
CCOC(=O)c1ccc(NC(=S)N2CCC(O)CC2)cc1 | 0.52 | i | i | i | i | i
O=C(NCC1CCCO1)c1nn2c(C(F)(F)F)cc(-c3cc(Br)cs3)nc2c1Br (centres undefined) | . | i | 33* | i | i | i
O=C(NNC(=S)Nc1ccc(Cl)c(Cl)c1)c1cccc([N+](=O)[O-])c1 | -5.4* | i | i | i | i | i
CCCC1=NN2C(=N)/C(=C\c3ccc(SCc4ccco4)o3)C(=O)N=C2S1 | . | i | 31* | i | i | i
O=C(NCCc1ccccc1)c1ccc(CS(=O)(=O)Cc2ccccc2F)o1 | -1.2 | i | i | i | i | i

Source: PubChem
